Measured values of several laboratories.
Protocols differ between the studies behind these lines.
Target: Serine/threonine-protein kinase tousled-like 2 (TLK2, Homo sapiens, UniProt Q86UE8)

The remaining binding of O=C(NCC1CCOCC1)c1n[nH]cc1NC(=O)c1c(F)cccc1F is reported as 100% (binding, competition with immobilised ligand; 1 µM).
CCS(=O)(=O)c1cc2cc(C[C@](O)(CC(C)(C)c3ccc(F)cc3C(N)=O)C(F)(F)F)[nH]c2cn1 has a remaining binding of 100% (cell-free assay, competition with immobilised ligand; 1 µM).
CN(c1nccc(-c2cnn3ncccc23)n1)C1CC1 has a remaining binding of 100% (binding; 1 µM).
For C[C@@H](c1ccc(-n2cnc3c(N)ncnc32)cc1)N1CCc2nn(C)c(Cc3ccccc3)c2C1=O, the remaining binding was 99% (binding, competition with immobilised ligand; 0.1 µM).
With O=C(c1ccc(Nc2ncc(Cl)c(-c3cc4ccccc4s3)n2)cc1)N1CCC(N2CCCC2)CC1 the remaining binding was 26% (binding, competition with immobilised ligand; 1 µM).
Cc1nc(C2CCN(C(=O)c3ccc(OC(F)(F)F)cc3N)CC2)c2ncc(N3CCN(C)CC3)cc2n1 has a remaining binding of 100% (cell-free assay, competition with immobilised ligand; 1 µM).
F[C@@H]1CCN(c2nccc(-c3cnn4ncccc34)n2)C1 has a remaining binding of 100% (binding; 1 µM).
COc1cnc(Nc2cccc(S(N)(=O)=O)c2)nc1N1CCN(c2ccccc2)C(=O)C1 gave a remaining binding of 100% (binding, competition with immobilised ligand; 1 µM).
CC1=C(C#N)[C@@H](c2ccc3[nH]nc(C)c3c2)C(C#N)=C(c2ccc(Cl)cc2)N1 gave a remaining binding of 100% (cell-free assay, competition with immobilised ligand; 1 µM).
For N[C@H]1CCN(c2nccc(-c3cnn4ncccc34)n2)C1, the remaining binding was 100% (binding; 1 µM).
The remaining binding of O=C(NCCCN1CCOCC1)c1ccc(Nc2nccc(-c3cc4ccccc4s3)n2)cc1 is reported as 64% (binding, competition with immobilised ligand; 1 µM).
The remaining binding of CNC(=O)[C@@H]1CC[C@@H](n2c(-c3ccc4cnccc4c3)nc3ccc(C(=O)NCc4cccc(C(N)=O)c4)cc32)C1 is reported as 100% (binding, competition with immobilised ligand; 1 µM).
CN(C)c1ncc(F)c(-c2cnn3ncccc23)n1 gave a remaining binding of 100% (binding; 1 µM).
Nc1ncc2c(n1)-c1c([nH]c3ccc(C#CC4CC4)cc13)CCCC2 gave a remaining binding of 100% (binding, competition with immobilised ligand; 1 µM).
For Cc1nc(Cc2cccc(C(F)(F)F)c2)sc1-c1ccc(C(N)=O)nc1, the remaining binding was 82% (cell-free assay, competition with immobilised ligand; 1 µM).
With C[C@H]1CCN(c2nccc(-c3cnn4ncccc34)n2)C1 the remaining binding was 100% (binding; 1 µM).
The remaining binding of NS(=O)(=O)c1cc(NC(=O)C2(c3ccccc3Cl)CC2)ccc1Oc1cccc(Cl)c1 is reported as 100% (cell-free assay, competition with immobilised ligand; 1 µM).
With c1cncc(-c2cccc(Nc3nccc(NC4CCCCC4)n3)c2)c1 the remaining binding was 100% (binding, competition with immobilised ligand; 10 µM).
For Cc1cnc(Nc2ccc(C(=O)N3CCC(N4CCCC4)CC3)cc2)nc1-c1cc2ccccc2s1, the remaining binding was 15% (binding, competition with immobilised ligand; 1 µM).
O=C(NCc1ncc(C(F)(F)F)cc1Cl)c1ccc2c(c1)C1(CCS(=O)(=O)CC1)[C@@H](C1CC1)N2S(=O)(=O)c1ccc(F)cc1 has a remaining binding of 100% (cell-free assay, competition with immobilised ligand; 1 µM).
CN(CCCC(F)(F)F)c1nccc(-c2cnn3ncccc23)n1 has a remaining binding of 100% (binding; 1 µM).
